Laboratory results reported in ChEMBL document CHEMBL1137338, “Effects of substitution on 9-(3-bromo-4-fluorophenyl)-5,9-dihydro-3H,4H-2,6-dioxa-4- azacyclopenta[b]naphthalene-1,8-dione, a dihydropyridine ATP-sensitive potassium channel opener” (J Med Chem, 2006).

Each molecule was assayed against Sulfonylurea receptor 2, Kir6.2 (Homo sapiens, UniProt O60706+Q14654) (assay: Ability to open human urinary bladder Kir6.2 channel containing SUR2B in Ltk cells by FLIPR assay).
Type: functional, cell-based
How it was run: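 Ltk- cells stably transfected with the Kir6.2/SUR2B exon 17- splice variant. Membrane potential was followed with DiBAC dye in a 96-well cell-based kinetic fluorescence (FLIPR) assay. The highest concentration tested was 10 µM. Each compound's maximal fluorescence response was expressed as % of the response to the reference opener.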

Sequence of Sulfonylurea receptor 2, Kir6.2 (Q14654 whole entry): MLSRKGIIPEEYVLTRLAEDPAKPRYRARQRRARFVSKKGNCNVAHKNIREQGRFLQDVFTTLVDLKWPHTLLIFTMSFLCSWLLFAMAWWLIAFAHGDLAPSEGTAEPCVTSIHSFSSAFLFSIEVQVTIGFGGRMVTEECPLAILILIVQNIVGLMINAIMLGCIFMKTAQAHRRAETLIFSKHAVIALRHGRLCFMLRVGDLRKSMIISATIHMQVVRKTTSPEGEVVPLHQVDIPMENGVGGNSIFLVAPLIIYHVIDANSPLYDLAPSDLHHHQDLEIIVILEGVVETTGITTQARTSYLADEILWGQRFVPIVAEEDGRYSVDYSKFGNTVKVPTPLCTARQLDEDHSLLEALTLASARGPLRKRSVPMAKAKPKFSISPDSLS
Sequence of Sulfonylurea receptor 2, Kir6.2 (O60706 whole entry): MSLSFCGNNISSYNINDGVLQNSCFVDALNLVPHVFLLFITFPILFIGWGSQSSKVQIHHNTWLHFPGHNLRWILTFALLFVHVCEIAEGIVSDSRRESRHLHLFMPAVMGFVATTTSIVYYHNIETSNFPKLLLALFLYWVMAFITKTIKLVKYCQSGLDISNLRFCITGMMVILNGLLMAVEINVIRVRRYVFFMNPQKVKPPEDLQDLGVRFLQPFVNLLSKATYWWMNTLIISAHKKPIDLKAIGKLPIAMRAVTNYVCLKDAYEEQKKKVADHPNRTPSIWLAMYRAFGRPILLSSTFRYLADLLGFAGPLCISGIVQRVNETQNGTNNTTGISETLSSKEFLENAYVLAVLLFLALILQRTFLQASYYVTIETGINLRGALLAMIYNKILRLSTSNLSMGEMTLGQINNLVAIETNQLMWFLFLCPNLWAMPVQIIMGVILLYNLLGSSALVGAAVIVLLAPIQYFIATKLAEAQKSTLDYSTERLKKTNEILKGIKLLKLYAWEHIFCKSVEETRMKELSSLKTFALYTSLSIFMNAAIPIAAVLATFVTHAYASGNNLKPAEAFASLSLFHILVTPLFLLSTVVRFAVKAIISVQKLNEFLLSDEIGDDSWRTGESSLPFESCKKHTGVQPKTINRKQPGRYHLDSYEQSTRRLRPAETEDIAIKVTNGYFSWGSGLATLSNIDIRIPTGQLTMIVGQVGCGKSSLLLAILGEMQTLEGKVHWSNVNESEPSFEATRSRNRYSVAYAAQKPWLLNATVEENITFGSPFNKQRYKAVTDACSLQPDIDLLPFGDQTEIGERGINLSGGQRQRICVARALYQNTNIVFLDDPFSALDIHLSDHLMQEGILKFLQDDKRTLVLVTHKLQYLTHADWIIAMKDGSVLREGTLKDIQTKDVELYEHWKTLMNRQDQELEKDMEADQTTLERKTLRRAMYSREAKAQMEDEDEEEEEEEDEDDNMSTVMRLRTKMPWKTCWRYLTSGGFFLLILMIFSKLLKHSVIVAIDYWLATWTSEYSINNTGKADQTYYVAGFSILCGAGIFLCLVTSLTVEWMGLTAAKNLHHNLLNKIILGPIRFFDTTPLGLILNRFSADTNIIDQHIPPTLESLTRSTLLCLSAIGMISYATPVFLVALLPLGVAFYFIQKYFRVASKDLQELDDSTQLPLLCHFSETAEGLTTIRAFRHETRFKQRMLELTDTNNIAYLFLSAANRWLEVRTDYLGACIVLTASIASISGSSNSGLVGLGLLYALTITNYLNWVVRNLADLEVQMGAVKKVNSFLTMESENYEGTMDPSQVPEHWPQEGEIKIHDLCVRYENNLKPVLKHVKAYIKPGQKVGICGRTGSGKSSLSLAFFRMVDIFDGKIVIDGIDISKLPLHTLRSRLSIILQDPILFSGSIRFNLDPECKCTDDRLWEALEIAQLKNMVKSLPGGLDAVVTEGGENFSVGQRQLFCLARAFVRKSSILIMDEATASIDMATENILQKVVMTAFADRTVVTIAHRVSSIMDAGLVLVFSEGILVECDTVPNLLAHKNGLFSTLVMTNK

Row | Compound | EC50 [nM]
1 | O=C1COCC2=C1C(c1ccc(F)c(Br)c1)C1=C(O)C3(CCCC3)OCC1=N2 (stereo not drawn) | > 10000
2 | CC[C@H]1OCC(O)=C2C1=NC1=C(C(=O)COC1)[C@H]2c1ccc(Cl)c(Br)c1 (racemic) | 1620
3 | CCC[C@H]1OC(O)=C2C1=NC1=C(C(=O)COC1)[C@H]2c1ccc(F)c(Cl)c1 (racemic) | 67.6
4 | CC[C@H]1OCC(O)=C2C1=NC1=C(C(=O)COC1)[C@H]2c1ccc(C)c(Br)c1 (racemic) | 1580
5 | CCC[C@H]1OC(O)=C2C1=NC1=C(C(=O)COC1)[C@H]2c1ccc(Cl)c(Cl)c1 (racemic) | 603
6 | CCC[C@H]1OC(O)=C2C1=NC1=C(C(=O)COC1)[C@H]2c1ccc(Br)c(Br)c1 (racemic) | 331
7 | CCC[C@H]1OC(O)=C2C1=NC1=C(C(=O)COC1)[C@H]2c1ccc(Cl)c(Br)c1 (racemic) | 174
8 | CC[C@@H]1OCC2=C(C1=O)[C@@H](c1ccc(F)c(Br)c1)C1=C(O)OCC1=N2 (racemic) | > 10000
9 | C[C@H]1OC(O)=C2C1=NC1=C(C(=O)COC1)[C@H]2c1ccc(F)c(Br)c1 (racemic) | 1000
10 | CC[C@H]1OCC(O)=C2C1=NC1=C(C(=O)COC1)[C@H]2c1ccc(Cl)c(Cl)c1 (racemic) | 105
11 | COC[C@H]1OC(O)=C2C1=NC1=C(C(=O)COC1)[C@H]2c1ccc(F)c(Br)c1 (racemic) | 22.9
12 | CCC[C@H]1OC(O)=C2C1=NC1=C(C(=O)COC1)[C@H]2c1ccc(C)c(Br)c1 (racemic) | 398
13 | CCC[C@@H]1OC(O)=C2C1=NC1=C(C(=O)COC1)[C@H]2c1ccc(F)c(Br)c1 (racemic) | 5.13
14 | CCC[C@H]1OC(O)=C2C1=NC1=C(C(=O)COC1)[C@H]2c1ccc(Br)c(Cl)c1 (racemic) | 427
15 | CC[C@H]1OC(O)=C2C1=NC1=C(C(=O)COC1(C)C)[C@H]2c1ccc(F)c(Br)c1 (racemic) | 3470
16 | CC[C@@H]1OC(O)=C2C1=NC1=C(C(=O)COC1)[C@H]2c1ccc(F)c(Br)c1 (racemic) | 35.5
17 | CC[C@@H]1OCC(O)=C2C1=NC1=C(C(=O)COC1)[C@H]2c1ccc(F)c(Br)c1 (racemic) | 14.1
18 | C[C@@H]1OCC2=C(C1=O)[C@H](c1ccc(F)c(Br)c1)C1=C(O)OCC1=N2 (racemic) | 457
19 | CC[C@H]1OCC(O)=C2C1=NC1=C(C(=O)COC1)[C@H]2c1ccc(Br)c(Br)c1 (racemic) | 135
20 | CC(C)C[C@H]1OC(O)=C2C1=NC1=C(C(=O)COC1)[C@H]2c1ccc(F)c(Br)c1 (racemic) | > 10000
21 | CC[C@H]1OCC(O)=C2C1=NC1=C(C(=O)COC1)[C@H]2c1ccc(F)c(Cl)c1 (racemic) | 457
22 | CCCC[C@H]1OC(O)=C2C1=NC1=C(C(=O)COC1)[C@H]2c1ccc(F)c(Br)c1 (racemic) | 2190
23 | CC[C@H]1OCC(O)=C2C1=NC1=C(C(=O)COC1)[C@H]2c1ccc(F)c(I)c1 (racemic) | 12000
24 | CC[C@H]1OCC(O)=C2C1=NC1=C(C(=O)COC1)[C@H]2c1ccc(Br)c(Cl)c1 (racemic) | 1000
25 | CC[C@H]1OCC(O)=C2C1=NC1=C(C(=O)COC1)[C@H]2c1ccc(F)c(Br)c1 (racemic) | 186

Row | Compound | EC50 [nM]
26 | C[C@@H]1OCC2=C(C1=O)[C@@H](c1ccc(F)c(Br)c1)C1=C(O)OCC1=N2 (racemic) | 501
27 | CCC[C@H]1OC(O)=C2C1=NC1=C(C(=O)COC1)[C@H]2c1ccc(F)c(I)c1 (racemic) | 75.9
28 | C[C@@H]1OC(O)=C2C1=NC1=C(C(=O)COC1)[C@H]2c1ccc(F)c(Br)c1 (racemic) | 5.5
29 | CC[C@H]1OC(O)=C2C1=NC1=C(C(=O)C(C)(C)OC1)[C@H]2c1ccc(F)c(Br)c1 (racemic) | 282
30 | CCCCC[C@H]1OC(O)=C2C1=NC1=C(C(=O)COC1)[C@H]2c1ccc(F)c(Br)c1 (relative stereo) | > 10000
31 | CC[C@H]1C2=C(C(=O)N1C)[C@H](c1ccc(F)c(Br)c1)C1=C(O)COCC1=N2 (relative stereo) | > 10000
32 | CCCCC[C@@H]1OC(O)=C2C1=NC1=C(C(=O)COC1)[C@H]2c1ccc(F)c(Br)c1 (relative stereo) | > 10000
33 | CC(C)[C@H]1OC(O)=C2C1=NC1=C(C(=O)COC1)[C@H]2c1ccc(F)c(Br)c1 (relative stereo) | > 10000
34 | CC[C@@H]1C2=C(C(=O)N1C)[C@H](c1ccc(F)c(Br)c1)C1=C(O)COCC1=N2 (relative stereo) | > 10000
35 | CC1(C)OCC2=C(C1=O)C(c1ccc(F)c(Br)c1)C1=C(O)OCC1=N2 (single isomer, unassigned; (+)) | 26.9
36 | O=C1COCC2=C1C(c1ccc(F)c(Br)c1)C1=C(O)OCC1=N2 (stereo in doubt; 6) | 45.7
37 | C[C@@H]1OCC2=C(C1=O)[C@@H](c1ccc(F)c(Br)c1)C1=C(O)OCC1=N2 (stereo in doubt; 7a) | 174
38 | C[C@@H]1OCC2=C(C1=O)[C@@H](c1ccc(F)c(Br)c1)C1=C(O)OCC1=N2 (stereo in doubt; 7b) | 513
39 | C[C@@H]1OCC2=C(C1=O)[C@H](c1ccc(F)c(Br)c1)C1=C(O)OCC1=N2 (stereo in doubt; 8a) | 72.4
40 | C[C@@H]1OCC2=C(C1=O)[C@H](c1ccc(F)c(Br)c1)C1=C(O)OCC1=N2 (stereo in doubt; 8b) | 295
41 | CC1(C)OCC2=C(C1=O)C(c1ccc(F)c(Br)c1)C1=C(O)OCC1=N2 (stereo in doubt; 9) | 24
42 | CC1(C)OCC2=C(C1=O)C(c1ccc(F)c(Br)c1)C1=C(O)OCC1=N2 (stereo in doubt; 9b) | 2820
43 | C[C@@H]1OC(O)=C2C1=NC1=C(C(=O)COC1)[C@H]2c1ccc(F)c(Br)c1 (stereo in doubt; 17b) | 51.3
44 | C[C@H]1OC(O)=C2C1=NC1=C(C(=O)COC1)[C@H]2c1ccc(F)c(Br)c1 (stereo in doubt; 18a) | 64.6
45 | C[C@H]1OC(O)=C2C1=NC1=C(C(=O)COC1)[C@H]2c1ccc(F)c(Br)c1 (stereo in doubt; 18b) | 257
46 | CC[C@@H]1OC(O)=C2C1=NC1=C(C(=O)COC1)[C@H]2c1ccc(F)c(Br)c1 (stereo in doubt; 20a) | 3.89
47 | CC[C@@H]1OC(O)=C2C1=NC1=C(C(=O)COC1)[C@H]2c1ccc(F)c(Br)c1 (stereo in doubt; 20b) | 145
48 | CCC[C@@H]1OC(O)=C2C1=NC1=C(C(=O)COC1)[C@H]2c1ccc(F)c(Br)c1 (stereo in doubt; 22a) | 1
49 | CCC[C@@H]1OC(O)=C2C1=NC1=C(C(=O)COC1)[C@H]2c1ccc(F)c(Br)c1 (stereo in doubt; 22b) | 3.72
50 | CCC[C@H]1OC(O)=C2C1=NC1=C(C(=O)COC1)[C@H]2c1ccc(F)c(Br)c1 (stereo in doubt; 23a) | 3240

Row | Compound | EC50 [nM]
51 | COC[C@H]1OC(O)=C2C1=NC1=C(C(=O)COC1)[C@H]2c1ccc(F)c(Br)c1 (stereo in doubt; 25a) | 479
52 | COC[C@H]1OC(O)=C2C1=NC1=C(C(=O)COC1)[C@H]2c1ccc(F)c(Br)c1 (stereo in doubt; 25b) | 22.9
53 | CCCC[C@H]1OC(O)=C2C1=NC1=C(C(=O)COC1)[C@H]2c1ccc(F)c(Br)c1 (stereo in doubt; 29a) | 5130
54 | CC(C)C[C@H]1OC(O)=C2C1=NC1=C(C(=O)COC1)[C@H]2c1ccc(F)c(Br)c1 (stereo in doubt; 31a) | 2510
55 | CC[C@H]1OC(O)=C2C1=NC1=C(C(=O)C(C)(C)OC1)[C@H]2c1ccc(F)c(Br)c1 (stereo in doubt; 36a) | 437
56 | CC[C@H]1OC(O)=C2C1=NC1=C(C(=O)C(C)(C)OC1)[C@H]2c1ccc(F)c(Br)c1 (stereo in doubt; 36b) | 550
57 | CC[C@H]1OC(O)=C2C1=NC1=C(C(=O)COC1(C)C)[C@H]2c1ccc(F)c(Br)c1 (stereo in doubt; 38a) | 1580
58 | CC[C@H]1OC(O)=C2C1=NC1=C(C(=O)COC1(C)C)[C@H]2c1ccc(F)c(Br)c1 (stereo in doubt; 38b) | > 10000
59 | CCC[C@H]1OC(O)=C2C1=NC1=C(C(=O)COC1)[C@H]2c1ccc(F)c(Cl)c1 (stereo in doubt; 39a) | 3390
60 | CCC[C@H]1OC(O)=C2C1=NC1=C(C(=O)COC1)[C@H]2c1ccc(F)c(I)c1 (stereo in doubt; 41a) | 1950
61 | CCC[C@H]1OC(O)=C2C1=NC1=C(C(=O)COC1)[C@H]2c1ccc(Cl)c(Cl)c1 (stereo in doubt; 42a) | 1320
62 | CCC[C@H]1OC(O)=C2C1=NC1=C(C(=O)COC1)[C@H]2c1ccc(Cl)c(Cl)c1 (stereo in doubt; 42b) | 2000
63 | CCC[C@H]1OC(O)=C2C1=NC1=C(C(=O)COC1)[C@H]2c1ccc(Cl)c(Br)c1 (stereo in doubt; 43a) | 813
64 | CCC[C@H]1OC(O)=C2C1=NC1=C(C(=O)COC1)[C@H]2c1ccc(Cl)c(Br)c1 (stereo in doubt; 43b) | 151
65 | CCC[C@H]1OC(O)=C2C1=NC1=C(C(=O)COC1)[C@H]2c1ccc(Br)c(Cl)c1 (stereo in doubt; 44a) | 1050
66 | CCC[C@H]1OC(O)=C2C1=NC1=C(C(=O)COC1)[C@H]2c1ccc(Br)c(Cl)c1 (stereo in doubt; 44b) | 437
67 | CCC[C@H]1OC(O)=C2C1=NC1=C(C(=O)COC1)[C@H]2c1ccc(Br)c(Br)c1 (stereo in doubt; 45a) | 1150
68 | CCC[C@H]1OC(O)=C2C1=NC1=C(C(=O)COC1)[C@H]2c1ccc(Br)c(Br)c1 (stereo in doubt; 45b) | 126
69 | CCC[C@H]1OC(O)=C2C1=NC1=C(C(=O)COC1)[C@H]2c1ccc(C)c(Br)c1 (stereo in doubt; 46a) | 3470
70 | CCC[C@H]1OC(O)=C2C1=NC1=C(C(=O)COC1)[C@H]2c1ccc(C)c(Br)c1 (stereo in doubt; 46b) | 219
71 | CC[C@@H]1OCC(O)=C2C1=NC1=C(C(=O)COC1)[C@H]2c1ccc(F)c(Br)c1 (stereo in doubt; 70a) | 166
72 | CC[C@@H]1OCC(O)=C2C1=NC1=C(C(=O)COC1)[C@H]2c1ccc(F)c(Br)c1 (stereo in doubt; 70b) | 20
73 | CC[C@H]1OCC(O)=C2C1=NC1=C(C(=O)COC1)[C@H]2c1ccc(F)c(Br)c1 (stereo in doubt; 71b) | > 10000
